In assay [1] the test system is Human betaherpesvirus 5. The assay is described as follows: Antiviral activity against Human cytomegalovirus AD169 infected in human HEL cells assessed as inhibition of viral plaque formation at 250 uM. The class given is functional, organism-based.
In assay [2] the test system is Vaccinia virus. Nature of the assay: Antiviral activity against Vaccinia virus infected in human HEL cells assessed as inhibition of viral plaque formation at 250 uM. The class given is functional, organism-based. Conditions: Orthopoxvirus vaccinia. The method in brief: (§1)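 Confluent host cell monolayers were inoculated with 100 CCID50 of virus in the presence of test compound at serial dilutions (250, 50, 10, … μM). Viral cytopathicity was scored once it reached completion in untreated virus-infected controls.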

In assay [3] the test system is HEL. Nature of the assay: Cytotoxicity against human HEL cells 3 days by coulter counting. The class given is functional. Conditions: 72 h. The method, boiled down:
(§2)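 Cells were suspended at 300,000–500,000 cells/mL and added 1:1 to compound dilutions. Incubation was at 37 °C, 2 days for L1210 and 3 days for CEM, HeLa and HEL. Cells were counted with a Coulter counter. CC50 is the concentration inhibiting cell proliferation by 50%.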

In assay [4] the test system is Mammalian orthoreovirus 1. Nature of the assay: Antiviral activity against Reovirus-1 infected in african green monkey Vero cells assessed as inhibition of viral plaque formation at 250 uM. The class given is functional, organism-based. The method, boiled down: as §1
Assay [5] has as its system Coxsackievirus B4. Nature of the assay: Antiviral activity against Coxsackievirus B4 infected in african green monkey Vero cells assessed as inhibition of viral plaque formation at 250 uM. Type of assay: functional, organism-based. The method in brief: as §1
Assay [6] has as its system HeLa. Nature of the assay: Cytotoxicity against human HeLa cells 3 days by coulter counting. Type of assay: functional. Conditions: 72 h. The method, boiled down: as §2
The test system of assay [7] is Human immunodeficiency virus 2. The assay is described as follows: Antiviral activity against Human immunodeficiency virus 2 infected in human CEM cells assessed as inhibition of virus-induced giant cell formation after 4 days by microscopic analysis. Conditions: CCRF-CEM. The class given is functional, organism-based. The method in brief: (§3)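 CEM cells at about 3 × 10⁵ cells/cm³ were infected with 100 CCID50/mL of HIV-1(IIIB) or HIV-2(ROD), then seeded into wells holding test compound dilutions. After 4 days at 37 °C, virus-induced giant cell formation was scored microscopically.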

The test system of assay [8] is Sindbis virus. Nature of the assay: Antiviral activity against Sindbis virus infected in african green monkey Vero cells assessed as inhibition of viral plaque formation at 250 uM. Type of assay: functional, organism-based. The method in brief:
as §1

Assay [9] deals with Punta Toro virus. Nature of the assay: Antiviral activity against Punta Toro virus infected in african green monkey Vero cells assessed as inhibition of viral plaque formation at 250 uM. Type of assay: functional, organism-based.
In assay [10] the test system is Human immunodeficiency virus 1. Nature of the assay: Antiviral activity against Human immunodeficiency virus 1 infected in human CEM cells assessed as inhibition of virus-induced giant cell formation after 4 days by microscopic analysis. The class given is functional, organism-based. Conditions: CCRF-CEM. The method in brief: as §3
Assay [11] relates to Feline coronavirus. Nature of the assay: Antiviral activity against Feline coronavirus infected in CrFK cells assessed as inhibition of viral plaque formation at 250 uM. Type of assay: functional, organism-based. The method, boiled down: as §1
For assay [12], the system named is Human alphaherpesvirus 1. Nature of the assay: Antiviral activity against Herpes simplex virus 1 KOS infected in human HEL cells assessed as inhibition of viral plaque formation at 250 uM. The class given is functional, organism-based. The method, boiled down: as §1
Assay [13] concerns Felid alphaherpesvirus 1. Nature of the assay: Antiviral activity against Felid herpesvirus 1 infected in CrFK cells assessed as inhibition of viral plaque formation at 250 uM. The class given is functional, organism-based. The method in brief:
as §1

The subject of assay [14] is Vesicular stomatitis virus. The assay is described as follows: Antiviral activity against Vesicular stomatitis virus infected in human Hela cells assessed as inhibition of viral plaque formation at 250 uM. Type of assay: functional, organism-based.
Assay [15] concerns Human betaherpesvirus 5. The assay is described as follows: Antiviral activity against Human cytomegalovirus Davis infected in human HEL cells assessed as inhibition of viral plaque formation at 250 uM. The class given is functional, organism-based.
The subject of assay [16] is Human alphaherpesvirus 2. Nature of the assay: Antiviral activity against Herpes simplex virus 2 G infected in human HEL cells assessed as inhibition of viral plaque formation at 250 uM. Type of assay: functional, organism-based. Conditions: strain G.
In assay [17] the test system is Human alphaherpesvirus 1. Nature of the assay: Antiviral activity against thymidine kinase-deficient acv-resistant Herpes simplex virus 1 KOS infected in human HEL cells assessed as inhibition of viral plaque formation at 250 uM. The class given is functional, organism-based.
For assay [18], the system named is L1210. Nature of the assay: Cytotoxicity against mouse L1210 cells 2 days by coulter counting. Type of assay: functional. The settings on record: L1210, 48 h. The method, boiled down:
as §2

The test system of assay [19] is CCRF-CEM. Nature of the assay: Cytotoxicity against human CEM cells 3 days by coulter counting. The class given is functional. The settings on record: 72 h. The method in brief: as §2
Assay [20] concerns Human alphaherpesvirus 3. The assay is described as follows: Antiviral activity against thymidine kinase-deficient Varicella Zoster virus 07/1 infected in human HEL cells assessed as inhibition of viral plaque formation at 250 uM. Type of assay: functional, organism-based.
The test system of assay [21] is Human respirovirus 3. Nature of the assay: Antiviral activity against Parainfluenza-3 virus infected in african green monkey Vero cells assessed as inhibition of viral plaque formation at 250 uM. Type of assay: functional, organism-based. The method in brief:
as §1

In assay [22] the test system is Coxsackievirus B4. The assay is described as follows: Antiviral activity against Coxsackievirus B4 infected in human HeLa cells assessed as inhibition of viral plaque formation at 250 uM. Type of assay: functional, organism-based. The method in brief:
as §1

Assay [23] concerns Vesicular stomatitis virus. The assay is described as follows: Antiviral activity against Vesicular stomatitis virus infected in human HEL cells assessed as inhibition of viral plaque formation at 250 uM. Type of assay: functional, organism-based. The method, boiled down:
as §1

The subject of assay [24] is Respiratory syncytial virus. Nature of the assay: Antiviral activity against Respiratory syncytial virus infected in human HeLa cells assessed as inhibition of viral plaque formation at 250 uM. The class given is functional, organism-based. The method, boiled down:
as §1

Assay [25] has as its system Human alphaherpesvirus 3. Nature of the assay: Antiviral activity against thymidine kinase-positive Varicella Zoster virus Oka infected in human HEL cells assessed as inhibition of viral plaque formation at 250 uM. The class given is functional, cell-based. Conditions: strain Oka vaccine.

This note sets out measurements from ChEMBL document CHEMBL1926651, “Design, synthesis, antiviral and cytostatic evaluation of novel isoxazolidine nucleotide analogues with a 1,2,3-triazole linker” (Eur J Med Chem, 2012).

Active and inactive are the calls of the source. The calls are words filed in the database; no cut-off is given here.

On to `CCOP(=O)(OCC)[C@@H]1C[C@@H](n2cc(-c3nccn3C)nn2)ON1C`, for which the result in [1], in assay [2], in assay [4], in [5], in assay [7] and in [8] was inactive. Further, the outcome in assay [9], in [10], in assay [11], in [12], in assay [13] and in [14] was inactive. Also, the result in [15], in [16], in [17], in assay [20], in assay [21] and in assay [22] was inactive. Besides, the result in [23], in assay [24] and in [25] was inactive. The CC50 is more than 100 µM in assay [3], more than 250 µM in [6], not below 250 µM in assay [18] and more than 250 µM in [19].

As for `CCOP(=O)(OCC)[C@@H]1C[C@@H](n2cc(Cn3cc(C)c(=O)[nH]c3=O)nn2)ON1C` (relative stereo), the outcome in assay [1], in [2], in [4], in assay [5], in assay [7] and in [8] was inactive. Moreover, the outcome in [9], in assay [10], in [11], in [12], in assay [13] and in [14] was inactive. Also, the result in assay [15], in [16], in assay [17], in [20], in assay [21] and in assay [22] was inactive. In addition, the result in assay [23], in assay [24] and in [25] was inactive. Besides, the CC50 in assay [3] was more than 100 µM; in assay [6], more than 250 µM; in assay [18], not below 250 µM; in assay [19], more than 250 µM.

As to `CCOP(=O)(OCC)[C@@H]1C[C@H](n2cc(Cn3cc(C)c(=O)[nH]c3=O)nn2)ON1C` (racemic), the result in [1], in assay [2], in assay [4], in assay [5], in [7] and in assay [8] was inactive. Moreover, the result in assay [9], in assay [10], in [11], in assay [12], in [13] and in assay [14] was inactive. In addition, the outcome in assay [15], in assay [16], in [17], in assay [20], in [21] and in assay [22] was inactive. For the same compound, the outcome in assay [23], in [24] and in [25] was inactive. Further, the CC50 was more than 100 µM in [3], more than 250 µM in assay [6], 280 µM in [18] and more than 250 µM in assay [19].

With `Nc1ccn(C[C@@H](CO)OCP(=O)(O)O)c(=O)n1`, the result in assay [1], in [2], in assay [4], in [5], in assay [7] and in [8] was inactive. The result in assay [9], in assay [10], in [11], in assay [12], in [13] and in assay [14] was inactive. Further, the result in assay [15], in [16], in [17], in [20], in [21] and in assay [22] was inactive. Besides, the result in [23], in assay [24] and in assay [25] was inactive.

Consider `NC(=O)c1ncn([C@@H]2O[C@H](CO)[C@@H](O)[C@H]2O)n1`, for which the outcome in [1], in assay [2], in assay [4], in [5], in assay [7] and in assay [8] was inactive. Moreover, the result in assay [9], in assay [10], in assay [11], in assay [12], in assay [13] and in assay [14] was inactive. For the same compound, the result in assay [15], in assay [16], in assay [17], in assay [20], in assay [21] and in assay [22] was inactive. Also, the result in assay [23], in [24] and in [25] was inactive.

Consider `CCOC(=O)C1=C[C@@H](OC(CC)CC)[C@H](NC(C)=O)[C@@H](N)C1`, for which the outcome in [1], in [2], in assay [4], in assay [5], in assay [7] and in [8] was inactive. Also, the result in assay [9], in [10], in assay [11], in assay [12], in assay [13] and in assay [14] was inactive. The result in assay [15], in assay [16], in assay [17], in assay [20], in [21] and in assay [22] was inactive. The outcome in assay [23], in assay [24] and in [25] was inactive.

For orientation: CC50 means the concentration giving 50% cytotoxicity.
